According to ChEMBL document CHEMBL1158019, “A new pregnane glycoside from Dioscorea collettii var. hypoglauca” (1999):
The source made the active and inactive calls. No cut-off for these calls is given here.

Experiments:
[1] = test system: LNCaP; assay: Cytotoxicity against human LNCaP cells after 5 days by MTT assay; assay type: functional, cell-based
Method in brief: (§1)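 Cells grown in RPMI 1640 with 10% heat-inactivated FCS, 100 IU/mL penicillin and 100 µg/mL streptomycin. 1000 cells seeded per well; test samples added in fresh medium 24 h later, then 5 days at 37 °C. MTT (2 mg/mL solution) added for 4 h; cells dissolved in DMSO for 10 min; A540 read. Untreated cells taken as 100% survival; IC50 from viability-concentration plots; etoposide positive control.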

[2] = test system: Pyricularia; assay: Morphological deformation in Pyricularia oryzae mycelia; assay type: functional
Method in brief: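 Mycelia germinated from P. oryzae conidia were scored for morphological deformation. The endpoint was the minimum morphological deformation concentration (MMDC), the lowest concentration that produced deformation. Griseofulvin and fusarelin A served as positive controls.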

[3] = test system: HCT-15; assay: Cytotoxicity against human HCT-15 cells after 5 days by MTT assay; assay type: functional, cell-based; method in brief: as §1
[4] = test system: T47D; assay: Cytotoxicity against human T47D cells after 5 days by MTT assay; assay type: functional, cell-based
Method in brief: as §1, with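 “FCS, penicillin/streptomycin” for “FCS, 100 IU/mL penicillin”, “and 5” for “and 100”, “µg/mL insulin.” for “µg/mL streptomycin.”, “min; absorbance read at 540 nm.” for “min; A540 read.”, “cells set” for “cells taken”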

[5] = test system: PC-3; assay: Cytotoxicity against human PC-3 cells after 5 days by MTT assay; assay type: functional, cell-based; method in brief: as §1
[6] = test system: MDA-MB-231; assay: Cytotoxicity against human MDA-MB-231 cells after 5 days by MTT assay; assay type: functional, cell-based
Method in brief: as §1, with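 “FCS, penicillin/streptomycin” for “FCS, 100 IU/mL penicillin”, “and 5” for “and 100”, “µg/mL insulin.” for “µg/mL streptomycin.”, “min; absorbance read at 540 nm.” for “min; A540 read.”, “cells set” for “cells taken”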

[7] = test system: HT-29; assay: Cytotoxicity against human HT-29 cells after 5 days by MTT assay; assay type: functional, cell-based; method in brief: as §1

For CC(=O)C1=CC[C@H]2[C@@H]3CC=C4C[C@@H](O[C@@H]5O[C@H](CO)[C@@H](O[C@@H]6O[C@@H](C)[C@H](O)[C@@H](O)[C@H]6O)[C@H](O)[C@H]5O[C@@H]5O[C@@H](C)[C@H](O)[C@@H](O)[C@H]5O)CC[C@]4(C)[C@H]3CC[C@]12C, the Activity [1] was “inactive”, the Activity [2] was 236 µM and the Activity [3] was “inactive”. The Activity [4] was “inactive”, the Activity [5] was “inactive” and the Activity [6] was “inactive”. The Activity [7] was “inactive”.

In the case of CC(=O)[C@H]1[C@@H](OC(=O)CCC(C)CO[C@@H]2O[C@H](CO)[C@@H](O)[C@H](O)[C@H]2O)C[C@H]2[C@@H]3CC=C4C[C@@H](O[C@@H]5O[C@H](CO)[C@@H](O[C@@H]6O[C@@H](C)[C@H](O)[C@@H](O)[C@H]6O)[C@H](O)[C@H]5O[C@@H]5O[C@@H](C)[C@H](O)[C@@H](O)[C@H]5O)CC[C@]4(C)[C@H]3CC[C@@]21C (some centres undefined) [HYPOGLAUCIN G], the Activity [1] is reported as “inactive”, the Activity [2] is reported as 135 µM and the Activity [3] is reported as “inactive”. The Activity [4] was “inactive”, the Activity [5] was “inactive” and the Activity [6] was “inactive”. The Activity [7] was “inactive”.
